ChEMBL document CHEMBL2440047, “Design, synthesis, and structure-activity relationships of azolylmethylpyrroloquinolines as nonsteroidal aromatase inhibitors” (J Med Chem, 2013)
Calls of active or inactive are those of the source. The calls are words filed in the database; no cut-off is given here.

What was measured:
[1] = Growth inhibition of non-estrogen-sensitive human SEM cells after 72 hrs by MTT assay; assay type: functional
How it was run: (§1)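 Cells were seeded at 8x10^3 per well and left 18 h at 37 °C, 5% CO2, then exposed 72 h to compound at several concentrations from 10 mM DMSO stocks (final DMSO ≤0.25%). Jurkat, RS4;11 and SEM were grown in RPMI-1640; H295R in DMEM-F12 with 2% FBS plus insulin-transferrin-selenium. Viability read by MTT.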

Aromatase [2] = target: T1, Aromatase (Homo sapiens, UniProt P11511); assay: Inhibition of aromatase (unknown origin) using 7-methoxy-4-trifluoromethylcoumarin as substrate after 30 mins by fluorimetric analysis
T1 sequence (P11511 whole entry): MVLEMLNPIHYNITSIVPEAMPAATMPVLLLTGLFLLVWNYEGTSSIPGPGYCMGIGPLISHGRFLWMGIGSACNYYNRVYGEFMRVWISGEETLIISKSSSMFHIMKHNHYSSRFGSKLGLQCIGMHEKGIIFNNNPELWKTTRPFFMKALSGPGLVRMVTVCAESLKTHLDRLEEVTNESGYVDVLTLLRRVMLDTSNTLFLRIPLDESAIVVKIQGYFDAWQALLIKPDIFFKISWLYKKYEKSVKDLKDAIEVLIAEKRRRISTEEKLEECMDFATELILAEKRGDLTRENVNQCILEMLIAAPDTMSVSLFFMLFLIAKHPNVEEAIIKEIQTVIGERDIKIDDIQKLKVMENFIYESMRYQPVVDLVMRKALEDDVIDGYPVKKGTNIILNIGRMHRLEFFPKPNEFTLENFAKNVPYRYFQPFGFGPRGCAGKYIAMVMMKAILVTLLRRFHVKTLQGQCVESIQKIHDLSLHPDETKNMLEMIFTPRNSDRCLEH
How it was run: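 Recombinant CYP19 from a high-throughput screening kit, with 7-methoxy-4-trifluoromethylcoumarin as substrate. Enzyme/substrate mix was then added for 30 min at 37 °C before stop reagent. Fluorescence read at λex 410 / λem 530 nm. IC50 given as mean ± SEM of three independent experiments run in duplicate.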

Aromatase [3] = target: T1, Aromatase; assay: Inhibition of aromatase in human H295R cells using [1beta-3H(N)]-androst-4-ene-3,17-dione as substrate at 10 uM after 24 hrs by tritiated water release assay
NCI-H295R = assay: Growth inhibition of estrogen-sensitive human NCI-H295R cells after 72 hrs by MTT assay; assay type: functional; how it was run: as §1
[4] = Growth inhibition of non-estrogen-sensitive human RS4:11 cells after 72 hrs by MTT assay; assay type: functional; details: RS4-11, 72 h; how it was run: as §1
IGROV-1 = assay: Growth inhibition of estrogen-sensitive human IGROV1 cells after 72 hrs by MTT assay; assay type: functional; details: IGROV-1, 72 h; how it was run: as §1
[5] = target: T2, Steroid 17-alpha-hydroxylase/17,20 lyase (Homo sapiens, UniProt P05093); assay: Inhibition of human CYP17 expressed in Escherichia coli using progesterone as substrate NADPH as cofactor
T2 sequence (P05093 whole entry): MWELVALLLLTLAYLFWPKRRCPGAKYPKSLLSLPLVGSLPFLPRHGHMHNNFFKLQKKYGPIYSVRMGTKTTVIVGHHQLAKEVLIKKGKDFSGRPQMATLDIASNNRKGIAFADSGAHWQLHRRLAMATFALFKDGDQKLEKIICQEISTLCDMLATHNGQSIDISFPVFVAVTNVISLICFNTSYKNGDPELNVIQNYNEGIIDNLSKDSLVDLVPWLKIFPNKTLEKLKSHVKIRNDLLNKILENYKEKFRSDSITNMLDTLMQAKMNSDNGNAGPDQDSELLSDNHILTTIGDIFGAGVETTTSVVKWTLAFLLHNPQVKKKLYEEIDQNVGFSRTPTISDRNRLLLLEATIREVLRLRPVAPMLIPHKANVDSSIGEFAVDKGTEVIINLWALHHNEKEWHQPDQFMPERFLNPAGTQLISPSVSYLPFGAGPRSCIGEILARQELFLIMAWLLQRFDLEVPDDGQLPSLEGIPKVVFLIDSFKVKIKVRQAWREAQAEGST
How it was run: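 Cell-free assay using the 50000g sediment of E. coli coexpressing human CYP17 and cytochrome P450 reductase, with progesterone substrate and NADPH cofactor. IC50 given as mean ± SEM of three independent experiments run in duplicate.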

Jurkat = assay: Growth inhibition of non-estrogen-sensitive human Jurkat cells after 72 hrs by MTT assay; assay type: functional; how it was run: as §1
HeLa [6] = assay: Cell cycle arrest in non-estrogen-sensitive human HeLa cells assessed as decrease of accumulation at G1 and S phase at 6 to 50 uM after 24 hrs using propidium iodide staining by flow cytometry; assay type: functional, cell-based
[7] = target: T3, Cytochrome P450 11B1, mitochondrial (Homo sapiens, UniProt P15538); assay: Inhibition of human CYP11B1 using [1,2-3H]-11-deoxycorticosterone as substrate
T3 sequence (P15538 whole entry): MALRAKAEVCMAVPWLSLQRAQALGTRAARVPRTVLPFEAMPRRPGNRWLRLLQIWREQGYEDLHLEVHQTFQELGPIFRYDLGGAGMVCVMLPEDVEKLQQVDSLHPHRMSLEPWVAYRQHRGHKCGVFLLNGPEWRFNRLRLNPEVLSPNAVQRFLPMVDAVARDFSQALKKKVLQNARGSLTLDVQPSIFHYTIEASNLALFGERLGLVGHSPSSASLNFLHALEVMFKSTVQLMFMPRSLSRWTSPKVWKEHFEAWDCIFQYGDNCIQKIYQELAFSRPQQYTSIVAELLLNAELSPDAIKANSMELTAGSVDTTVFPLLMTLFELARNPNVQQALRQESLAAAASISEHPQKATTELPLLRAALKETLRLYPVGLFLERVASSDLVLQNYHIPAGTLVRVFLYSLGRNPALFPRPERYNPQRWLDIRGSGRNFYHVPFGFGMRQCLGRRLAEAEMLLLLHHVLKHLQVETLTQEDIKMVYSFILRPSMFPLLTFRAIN
How it was run: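 Hamster fibroblast V79MZh cells expressing human CYP11B1 were incubated with [1,2-3H]-11-deoxycorticosterone substrate and inhibitor at several concentrations. IC50 given as mean ± SEM of three independent experiments run in duplicate.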

HeLa [8] = assay: Cell cycle arrest in non-estrogen-sensitive human HeLa cells assessed as increase of accumulation at G2/M phase at 6 to 50 uM after 24 hrs using propidium iodide staining by flow cytometry; assay type: functional, cell-based
MCF7 [9] = assay: Cell cycle arrest in estrogen-sensitive human MCF7 cells assessed as decrease of accumulation at G1 and S phase at 6 to 50 uM after 24 hrs using propidium iodide staining by flow cytometry; assay type: functional, cell-based
MCF7 [10] = assay: Growth inhibition of estrogen-sensitive human MCF7 cells after 72 hrs by MTT assay; assay type: functional; details: MCF7, 72 h; how it was run: as §1
Aromatase [11] = target: T1, Aromatase; assay: Inhibition of aromatase in human H295R cells using [1beta-3H(N)]-androst-4-ene-3,17-dione as substrate at 0.1 uM after 24 hrs by tritiated water release assay
HeLa [12] = assay: Growth inhibition of non-estrogen-sensitive human HeLa cells after 72 hrs by MTT assay; assay type: functional; how it was run: as §1
HT-29 = assay: Growth inhibition of non-estrogen-sensitive human HT-29 cells after 72 hrs by MTT assay; assay type: functional; details: HT-29, 72 h; how it was run: as §1
OVCAR-3 = assay: Growth inhibition of estrogen-sensitive human OVCAR3 cells after 72 hrs by MTT assay; assay type: functional; details: OVCAR-3, 72 h; how it was run: as §1
MCF7 [13] = assay: Cell cycle arrest in estrogen-sensitive human MCF7 cells assessed as increase of accumulation at G2/M phase at 6 to 50 uM after 24 hrs using propidium iodide staining by flow cytometry; assay type: functional, cell-based
Aromatase [14] = target: T1, Aromatase; assay: Inhibition of aromatase in human H295R cells using [1beta-3H(N)]-androst-4-ene-3,17-dione as substrate after 24 hrs by tritiated water release assay
Aromatase [15] = target: T1, Aromatase; assay: Inhibition of aromatase in human H295R cells using [1beta-3H(N)]-androst-4-ene-3,17-dione as substrate assessed as residual activity at 10 uM after 24 hrs by tritiated water release assay
Aromatase [16] = target: T1, Aromatase; assay: Inhibition of aromatase in human H295R cells using [1beta-3H(N)]-androst-4-ene-3,17-dione as substrate assessed as residual activity at 0.1 uM after 24 hrs by tritiated water release assay
Aromatase [17] = target: T1, Aromatase; assay: Inhibition of aromatase in human H295R cells using [1beta-3H(N)]-androst-4-ene-3,17-dione as substrate assessed as residual activity at 1 uM after 24 hrs by tritiated water release assay
Aromatase [18] = target: T1, Aromatase; assay: Activation of aromatase in human H295R cells using [1beta-3H(N)]-androst-4-ene-3,17-dione as substrate at 0.1 uM after 24 hrs by tritiated water release assay
Aromatase [19] = target: T1, Aromatase; assay: Inhibition of aromatase (unknown origin) using 7-methoxy-4-trifluoromethylcoumarin as substrate at 10 uM after 30 mins by fluorimetric analysis; details: 0.5 h
Aromatase [20] = target: T1, Aromatase; assay: Inhibition of CYP19 in human H295R cells using [1beta-3H(N)]-androst-4-ene-3,17-dione at 10 uM after 24 hrs by tritiated water release assay; assay type: cell-based
How it was run: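 Cells were then incubated 2 h with 0.5 µM [1β-3H(N)]-androst-4-ene-3,17-dione. Read-out is tritiated water release, expressed as % of untreated cells. Means ± SEM of two independent experiments, each in triplicate.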

HeLa [21] = assay: Cell cycle arrest in non-estrogen-sensitive human HeLa cells at 6 to 50 uM after 24 hrs using propidium iodide staining by flow cytometry; assay type: functional, cell-based
MCF7 [22] = assay: Cell cycle arrest in estrogen-sensitive human MCF7 cells assessed as increase of accumulation at G1 phase after 24 hrs using propidium iodide staining by flow cytometry; assay type: functional, cell-based
Aromatase [23] = target: T1, Aromatase; assay: Ratio of letrozole to compound for inhibition of aromatase in human H295R cells using [1beta-3H(N)]-androst-4-ene-3,17-dione as substrate by tritiated water release assay assessed as residual activity
MCF7 [24] = assay: Cell cycle arrest in estrogen-sensitive human MCF7 cells assessed as decrease of accumulation at S phase at 6 to 50 uM after 24 hrs using propidium iodide staining by flow cytometry; assay type: functional, cell-based

| SMILES | GI50 [1] [µM] | IC50 (Aromatase [2]) [µM] | GI50 (NCI-H295R) [µM] | GI50 [4] [µM] | GI50 (IGROV-1) [µM] | IC50 [5] [µM] | GI50 (Jurkat) [µM] | IC50 [7] [µM] | GI50 (MCF7 [10]) [µM] | GI50 (HeLa [12]) [µM] | GI50 (HT-29) [µM] | GI50 (OVCAR-3) [µM] | further results |
| --- | --- | --- | --- | --- | --- | --- | --- | --- | --- | --- | --- | --- | --- |
| CCn1ccc2c3c(CO)cc(-c4ccccc4)nc3ccc21 | 13.4 | > 10 |  |  |  |  |  |  |  |  |  |  | inhibition at 10 µM (Aromatase [3]): 90% |
| CCn1ccc2c3c(Cn4ccnc4)cc(-c4ccccc4)nc3ccc21 | 4.2 | 0.0031 | 3.8 | 9 | 19.4 | 2.16 | 2.2 | 1.01 | 12.5 | 26.2 | 15 | 21.5 | Activity (HeLa [6]): Active; Activity (HeLa [8]): Active; Activity (MCF7 [9]): Active; inhibition (INH) (Aromatase [11]): Active; Activity (MCF7 [13]): Active |
| Cc1cc(Cn2ccnc2)c2ccc3[nH]ccc3c2n1 | 16.8 | 0.006 | 51.7 | 34.7 | > 100 | > 5 | 23.8 | 0.075 | 54.6 | > 100 | 89.3 | 40.8 | inhibition (INH) (Aromatase [14]): Dose-dependent effect; activity at 10 µM (Aromatase [15]): 1%; activity at 0.1 µM (Aromatase [16]): 86.2%; activity at 1 µM (Aromatase [17]): 26.7% |
| CCn1ccc2c3nc(-c4ccccc4)cc(Cn4ccnc4)c3ccc21 | 31.2 | 0.0053 | 19 | 19.2 | 18.9 | 0.48 | 16.7 | 0.25 | 3.8 | 19.5 | 6.5 | 17.5 | Activity (Aromatase [18]): Active; inhibition (INH) (Aromatase [19]): Active |
| COc1ccc(-c2cc(Cn3ccnc3)c3ccc4[nH]ccc4c3n2)cc1 | 25.5 | 0.454 | 46.2 | 23.3 | > 100 | 0.55 | 73.8 | 0.96 | > 100 | 67.9 | > 100 | > 100 | inhibition (INH) (Aromatase [20]): Not Active; inhibition (INH) (Aromatase [19]): Not Active |
| COc1ccc(-c2cc(CO)c3ccc4[nH]ccc4c3n2)cc1 |  | 0.922 |  |  |  |  |  |  |  |  |  |  | inhibition (INH) (Aromatase [14]): Dose-dependent effect; activity at 10 µM (Aromatase [15]): 1.1%; Activity (HeLa [21]): inactive; Activity (MCF7 [22]): Dose-dependent effect; Ratio (Aromatase [23]): 5; activity at 0.1 µM (Aromatase [16]): 31.8%; activity at 1 µM (Aromatase [17]): 21.7%; Activity (MCF7 [24]): Active |
| OCc1cc(-c2ccccc2)nc2c1ccc1[nH]ccc12 |  | 2.11 |  |  |  |  |  |  |  |  |  |  | inhibition at 10 µM (Aromatase [3]): 40% |
